Test results reported in ChEMBL document CHEMBL1148175, “Immunostimulant agents from Andrographis paniculata” (1993).

What was measured:
Assay type in all cases: functional
Mus musculus [1] = assay: Immunostimulant activity in sheep RBC-immunized BALB/c albino mouse assessed as hemolytic plaque-forming cells per 10^5 spleen cells at 4 mg/kg, ip administered on day 7 and 3 prior to immunization measured after 5 days; conditions: route intraperitoneal
Summary of the method: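 Following ip dosing on days -7 and -3 and ip SRBC (1×10^8) on day 0, splenic hemolytic plaques counted on day 5 by Jerne-Nordin technique, duplicate per mouse. Group means expressed as PFC/10^5 spleen cells. Three experiments with four animals each; Student's t-test.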

Mus musculus [2] = assay: Immunostimulant activity in sheep RBC-immunized BALB/c albino mouse assessed as hemagglutininating antibody titer at 1 mg/kg, po administered daily for 7 days by microtiter hemagglutinination technique
Summary of the method: (§1)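 Compound dissolved in 0.05 M phosphate buffer pH 7.2 with 0.1 M NaCl, given orally daily for 7 days or ip on days -7 and -3, then ip immunization with 1×10^8 SRBC. Serum from retro-orbital bleed on day 5; twofold dilutions mixed with 1% SRBC, 1.5-2 h at room temperature. Titer = reciprocal of highest dilution giving 50% agglutination. Two experiments, four mice each.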

Mus musculus [3] = assay: Nonspecific immunostimulant activity in sheep RBC-immunized BALB/c albino mouse assessed as macrophage migration index at 4 mg/kg, ip administered on day 7 and 3 prior to immunization measured after 18 to 24 hrs; conditions: route intraperitoneal
Summary of the method: (§2)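 Peritoneal exudate cells from dosed mice (oral daily 7 days, or ip on days -7 and -3) packed in microhematocrit capillaries and allowed to migrate 18-24 h in a migration chamber. MMI = ratio of migration areas, control vs. treated animals. Two experiments, four mice each.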

Mus musculus [4] = assay: Immunostimulant activity in sheep RBC-immunized BALB/c albino mouse assessed as macrophage migration index at 1 mg/kg, po administered daily for 7 days measured after 18 to 24 hrs; summary of the method: as §2
Mus musculus [5] = assay: Immunostimulant activity in sheep RBC-immunized BALB/c albino mouse assessed as delayed-type hypersensitivity response-related right foot pad thickness at 4 mg/kg, ip administered on day 7 and 3 prior to immunization measured after 5 days relative to non-immunized foot pad thickness; conditions: route intraperitoneal
Summary of the method: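 Mice (BALB/c, either sex, 20-22 g; four per group) immunized ip with 1×10^8 SRBC on day 0; on day 5 challenged with 1×10^8 SRBC (50 μl) in right foot pad. Foot pad thickness read 24 h later; reaction in mm = right (SRBC) minus PBS-injected pad. Compound in PBS pH 7.2 given ip on days -7 and -3. Student's t-test.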

Mus musculus [6] = assay: Nonspecific immunostimulant activity in sheep RBC-immunized BALB/c albino mouse assessed as phagocytosis of [14C] leucine labeled Escherichia coli at 4 mg/kg, ip administered on day 7 and 3 prior to immunization; conditions: route intraperitoneal
Summary of the method: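 Peritoneal macrophages from mice dosed ip on days -7 and -3 incubated in vitro with E. coli labelled with 14C-leucine (sp. act. 190 mCi/mmol). Uptake expressed as percentage incorporation of 14C-leucine. Three experiments, four animals each.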

Mus musculus [7] = assay: Immunostimulant activity in sheep RBC-immunized BALB/c albino mouse assessed as hemagglutininating antibody titer at 4 mg/kg, ip administered on day 7 and 3 prior to immunization measured after 5 days by microtiter hemagglutinination technique; conditions: route intraperitoneal; summary of the method: as §1
Mus musculus [8] = assay: Nonspecific immunostimulant activity in sheep RBC-immunized BALB/c albino mouse assessed as [3H]thymidine uptake by splenic lymphocytes at 4 mg/kg, ip administered on day 7 and 3 prior to immunization by liquid scintillation counting; conditions: route intraperitoneal
Summary of the method: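 Spleen cells from ip-treated mice (days -7, -3) at 1.5×10^6 cells/ml in complete RPMI-1640 with fetal calf serum, cultured in triplicate 3 days at 37° under 5% CO2, then pulsed 18 h with 1 μCi 3H-thymidine. Incorporation counted by scintillation, reported as cpm ± SD.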

| SMILES | Activity (Mus musculus [1]) | Activity (Mus musculus [2]) | Activity (Mus musculus [3]) | Activity (Mus musculus [4]) | Activity (Mus musculus [5]) | Activity (Mus musculus [6]) | Activity (Mus musculus [7]) | Activity (Mus musculus [8]) |
| --- | --- | --- | --- | --- | --- | --- | --- | --- |
| C=C1CC[C@@H]2[C@](C)(CO)[C@H](O)CC[C@@]2(C)[C@@H]1C/C=C1/C(=O)OC[C@H]1O [ANDROGRAPHOLIDE] | 128 | 1280 | 2.84 | 1.6 | 2.5 mm | 55.56% | 1536 | 6486 cpm |
| C=C1CC[C@@H]2[C@](C)(CO[C@@H]3O[C@H](CO)[C@@H](O)[C@H](O)[C@H]3O)CCC[C@@]2(C)[C@@H]1CCC1=CCOC1=O [NEOANDROGRAPHOLIDE] |  | 1365.33 | 2.51 | 1.9 |  |  | 1638.4 |  |
